Calls of active or inactive are those of the source. The calls are words filed in the database; no cut-off is given here.
T1: 17-beta-hydroxysteroid dehydrogenase type 1 (Homo sapiens, UniProt P14061)
T1 sequence (P14061 whole entry): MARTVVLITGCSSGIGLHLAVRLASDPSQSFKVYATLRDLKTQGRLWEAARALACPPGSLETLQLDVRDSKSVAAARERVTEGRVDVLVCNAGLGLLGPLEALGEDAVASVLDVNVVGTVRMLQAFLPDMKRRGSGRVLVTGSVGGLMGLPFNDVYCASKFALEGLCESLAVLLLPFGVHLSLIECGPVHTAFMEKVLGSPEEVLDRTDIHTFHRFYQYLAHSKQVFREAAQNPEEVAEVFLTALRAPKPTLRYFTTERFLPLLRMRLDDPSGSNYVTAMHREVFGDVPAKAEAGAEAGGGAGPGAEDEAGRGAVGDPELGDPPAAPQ

T2: 17-beta-hydroxysteroid dehydrogenase type 2 (Homo sapiens) (UniProt P37059)
T2 sequence (whole entry): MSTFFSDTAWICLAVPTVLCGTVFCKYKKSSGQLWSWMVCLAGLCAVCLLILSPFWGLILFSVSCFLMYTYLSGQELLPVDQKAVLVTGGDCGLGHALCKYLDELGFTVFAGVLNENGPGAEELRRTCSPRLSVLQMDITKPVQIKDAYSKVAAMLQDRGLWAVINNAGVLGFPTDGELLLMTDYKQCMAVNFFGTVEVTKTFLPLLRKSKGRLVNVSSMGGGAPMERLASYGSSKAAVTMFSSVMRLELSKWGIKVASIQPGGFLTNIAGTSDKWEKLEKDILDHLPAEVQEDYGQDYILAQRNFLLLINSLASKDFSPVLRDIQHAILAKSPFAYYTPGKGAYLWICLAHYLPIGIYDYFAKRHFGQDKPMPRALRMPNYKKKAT

B1: 17-beta-hydroxysteroid dehydrogenase type 1 (Homo sapiens), P14061 (protein)
chain: T1 sequence (P14061 whole entry)

Experiments:
[1] = target: T1, 17-beta-hydroxysteroid dehydrogenase type 1; test: Inhibition of 17beta-HSD1 in human T47D cells assessed as inhibition of transformation of [14C]-estrone into [14C]estrogen; type: cell-based
MCF7 [2] = test: Reversal of estrogen-induced proliferation in estrogen-sensitive human MCF7 cells at 0.5 uM after 8 days relative to control; type: functional, cell-based
Procedure, shortened: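 Antiestrogenic test: MCF-7 cells plated in phenol red-free DME-F12 with charcoal-stripped FBS; two days later incubated 8 days with E₂ (0.1 nM) plus compound (0.5 μM), pure antiestrogen EM-139 (0.5 μM) as reference, medium changed every second day. CellTiter 96 Aqueous read-out; triplicate, mean ± SEM.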

T47D [3] = test: Reduction of estrone-induced human T47D cell growth at 0.5 uM after 8 days relative to control; type: functional; parameters: scale not given: the % may be the effect or the level left
Procedure, shortened: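 T-47D cells in estrogen-free phenol red-free RPMI with insulin and 5% charcoal-stripped FBS, grown 8 days with E₁ (0.01, 0.1, 1 or 5 nM) plus inhibitor (0.05–1 μM), medium changed every 2 days. Proliferation by CellTiter 96 Aqueous assay; growth without E₁ and inhibitor = 100%. Triplicate, mean ± SEM; Duncan–Kramer test.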

[4] = target: T2, 17-beta-hydroxysteroid dehydrogenase type 2 (Homo sapiens); test: Inhibition of 17beta-HSD2 over-expressed in HEK293 cells assessed as inhibition of transformation of [14C]-estrogen into [14C]-estrone at 10 uM; type: cell-based
T47D [5] = test: Antiproliferative activity against estrogen receptor positive human T47D cells at 0.01 uM after 8 days relative to control; type: functional, cell-based
Procedure, shortened: (§1)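 Estrogen-starved cells, resuspended in phenol red-free medium (RPMI for T-47D, DME-F12 for MCF-7) with insulin (50 ng/mL) and 5% dextran-coated charcoal-treated FBS, seeded 3000 cells/well. After 48 h medium replaced with compound dilutions (0.01, 0.1, 1 μM), renewed every 2 days for 8 days. Growth read by CellTiter 96 Aqueous assay; control = 100%; triplicate, mean ± SEM.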

MCF7 [6] = test: Antiproliferative activity against estrogen receptor positive human MCF7 cells at 0.1 uM after 8 days relative to control; type: functional; procedure, shortened: as §1
T47D [7] = test: Antiproliferative activity against estrogen receptor positive human T47D cells at 1 uM after 8 days relative to control; type: functional; procedure, shortened: as §1
T47D [8] = test: Antiproliferative activity against estrogen receptor positive human T47D cells at 0.1 uM after 8 days relative to control; type: functional, cell-based; procedure, shortened: as §1
[9] = substrate: C[C@]12CC[C@@H]3c4ccc(O)cc4CC[C@H]3[C@@H]1CC[C@@H]2O
[10] = substrate: C[C@]12CC[C@@H]3c4ccc(O)cc4CC[C@H]3[C@@H]1CCC2=O

Molecule | IC50 [1] [nM] | Activity (MCF7 [2]) | Activity (T47D [5]) | Activity (MCF7 [6]) [%] | Activity (T47D [7]) [%] | Activity (T47D [8]) | also measured
C[C@]12CC[C@@H]3c4ccc(O)cc4CC[C@H]3[C@@H]1C[C@H](Cc1cccc(C(N)=O)c1)C2=O | 171 | – | – | – | – | – | –
C[C@]12CC[C@@H]3c4ccc(O)cc4CC[C@H]3[C@@H]1C[C@H](Cc1cccc(C(N)=O)c1)[C@@H]2O | 44 | inactive | – | – | – | – | Activity (T47D [3]): 62%; Activity [4]: inactive
C[C@]12CC[C@@H]3c4ccccc4CC[C@H]3[C@@H]1C[C@H](Cc1cccc(C(N)=O)c1)[C@@H]2O | – | – | inactive | 31 | 47 | inactive | –
CCCCN(C)C(=O)CCCCCCCCCC[C@@H]1Cc2cc(O)ccc2[C@H]2CC[C@]3(C)[C@@H](O)[C@H](Cl)C[C@H]3[C@H]12 | – | Active | – | – | – | – | –
COc1cc2c(cc1O)CC[C@@H]1[C@@H]2CC[C@]2(C)[C@@H](O)[C@@H](Cc3cccc(C(N)=O)c3)C[C@@H]12 | – | – | inactive | 21 | 41 | inactive | –
B1 | – | – | – | – | – | – | Km [9]: 4.6 µM; Km [10]: 0.03 µM
